Reference: PMC5384874 (Medicinal chemistry (Shariqah (United Arab Emirates)), 2017)

What was measured:
Format in all cases: cell-based, human
[1] = test system: A549; test: Cytotoxicity assay, CCK-8 method, A549; conditions: read-out: IC50, cytotoxicity against A549; A549, CCK-8, 24 h incubation
Summary of the method: (§1)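 Cells grown in RPMI with 10% fetal bovine serum, penicillin (100 U/mL) and streptomycin (50 μg/mL), seeded in 96-well plates at […]. Test compound added at increasing concentrations; untreated cells as control. Incubated 24 h at 37 °C, 5% CO2, humidified. CCK-8 added, 2 h at 37 °C, read with europium detection protocol. IC50 versus DMSO-treated wells by logit method, at least three independent tests.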

[2] = test system: MCF-7; test: Cytotoxicity assay, CCK-8 method, MCF-7; conditions: read-out: IC50, cytotoxicity against MCF-7; MCF-7, CCK-8, 24 h incubation
Summary of the method: as §1

[3] = test system: HeLa; test: Cytotoxicity assay, CCK-8 method, HeLa; conditions: read-out: IC50, cytotoxicity against HeLa, CCK-8, 24 h incubation
Summary of the method: as §1

phylactones F/G [5/6]
IC50 [1]: 7.8 µM | IC50 [2]: 5.2 µM | IC50 [3]: 9.6 µM
